Source: ChEMBL document CHEMBL3407457, “Microwave-assisted synthesis of certain pyrrolylpyridines, some derived ring systems and their evaluation as anticancer and antioxidant agents” (Eur J Med Chem, 2015)
The source made the active and inactive calls. The calls are words filed in the database; no cut-off is given here.

Legend:
Hs-578T = assay: (§1) Growth inhibition of human Hs 578T cells at 10 uM after 48 hrs by sulforhodamine B assay; assay type: functional
How it was run: (§2)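 NCI-60 primary screen: cells given a single 10 µM dose under 48 h continuous exposure. Growth/viability estimated by sulforhodamine B protein assay. Reported as percent growth of treated cells (mean graph), expressed as percent growth inhibition.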

EKVX = assay: (§3) Growth inhibition of human EKVX cells at 10 uM after 48 hrs by sulforhodamine B assay; assay type: functional; how it was run: as §2
UO-31 = assay: (§4) Growth inhibition of human UO31 cells at 10 uM after 48 hrs by sulforhodamine B assay; assay type: functional; how it was run: as §2
[1] = (§5) Growth inhibition of human OVCAR4 cells at 10 uM after 48 hrs by sulforhodamine B assay; assay type: functional; conditions: OVCAR-4, 48 h, read-out: GI; how it was run: as §2
A498 = assay: Growth inhibition of human A498 cells at 10 uM after 48 hrs by sulforhodamine B assay; assay type: functional; conditions: A498, 48 h, read-out: GI; how it was run: as §2
HCT-116 = assay: (§6) Growth inhibition of human HCT116 cells at 10 uM after 48 hrs by sulforhodamine B assay; assay type: functional; how it was run: as §2
CCRF-CEM = assay: Growth inhibition of human CCRF-CEM cells at 10 uM after 48 hrs by sulforhodamine B assay; assay type: functional; conditions: read-out: GI; how it was run: as §2
MDA-MB-468 = assay: Growth inhibition of human MDA-MB-468 cells at 10 uM after 48 hrs by sulforhodamine B assay; assay type: functional; conditions: for inhibition of growth at 10 µM: MDA-MB-468, 48 h, read-out: GI; how it was run: as §2
SK-MEL-5 = assay: Growth inhibition of human SK-MEL-5 cells at 10 uM after 48 hrs by sulforhodamine B assay; assay type: functional; conditions: for inhibition of growth at 10 µM: SK-MEL-5, 48 h, read-out: GI; how it was run: as §2
SNB-75 = assay: Growth inhibition of human SNB75 cells at 10 uM after 48 hrs by sulforhodamine B assay; assay type: functional; conditions: for inhibition of growth at 10 µM: SNB-75, 48 h, read-out: GI; how it was run: as §2
ACHN = assay: Growth inhibition of human ACHN cells at 10 uM after 48 hrs by sulforhodamine B assay; assay type: functional; conditions: for inhibition of growth at 10 µM: read-out: GI; how it was run: as §2
[2] = Growth inhibition of human HOP92 cells at 10 uM after 48 hrs by sulforhodamine B assay; assay type: functional; conditions: HOP-92, 48 h, read-out: GI; how it was run: as §2
HL-60(TB) = assay: Growth inhibition of human HL-60(TB) cells at 10 uM after 48 hrs by sulforhodamine B assay; assay type: functional; conditions: for inhibition of growth at 10 µM: HL-60, 48 h, read-out: GI
How it was run: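 NCI-60 one-dose primary screen, HL-60(TB) within the leukemia subpanel. Single 10 µM concentration, 48 h continuous exposure. Growth estimated by sulforhodamine B protein assay. Percent growth of treated cells expressed as percentage growth inhibition (GI%).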

NCI-H522 = assay: Growth inhibition of human NCI-H522 cells at 10 uM after 48 hrs by sulforhodamine B assay; assay type: functional; conditions: for inhibition of growth at 10 µM: NCI-H522, 48 h, read-out: GI; how it was run: as §2
U-251 = assay: Growth inhibition of human U251 cells at 10 uM after 48 hrs by sulforhodamine B assay; assay type: functional; conditions: for inhibition of growth at 10 µM: U-251, 48 h, read-out: GI; how it was run: as §2
K562 = assay: Growth inhibition of human K562 cells at 10 uM after 48 hrs by sulforhodamine B assay; assay type: functional; conditions: for inhibition of growth at 10 µM: K562, 48 h, read-out: GI; how it was run: as §2
[3] = Growth inhibition of human MOLT4 cells at 10 uM after 48 hrs by sulforhodamine B assay; assay type: functional; conditions: MOLT-4, 48 h, read-out: GI; how it was run: as §2
[4] = Growth inhibition of human RPMI8226 cells at 10 uM after 48 hrs by sulforhodamine B assay; assay type: functional; conditions: RPMI-8226, 48 h, read-out: GI; how it was run: as §2
PC-3 = assay: (§7) Growth inhibition of human PC3 cells at 10 uM after 48 hrs by sulforhodamine B assay; assay type: functional; how it was run: as §2
[5] = Growth inhibition of human UACC62 cells at 10 uM after 48 hrs by sulforhodamine B assay; assay type: functional; conditions: UACC-62, 48 h, read-out: GI; how it was run: as §2
IGROV-1 = assay: Growth inhibition of human IGROV1 cells at 10 uM after 48 hrs by sulforhodamine B assay; assay type: functional; conditions: IGROV-1, 48 h, read-out: GI; how it was run: as §2
CAKI-1 = assay: Growth inhibition of human CAKI-1 cells at 10 uM after 48 hrs by sulforhodamine B assay; assay type: functional; conditions: for inhibition of growth at 10 µM: CAKI-1, 48 h, read-out: GI; how it was run: as §2
T47D = assay: Growth inhibition of human T47D cells at 10 uM after 48 hrs by sulforhodamine B assay; assay type: functional; conditions: read-out: GI; how it was run: as §2
LOX IMVI = assay: (§8) Growth inhibition of human LOXIMVI cells at 10 uM after 48 hrs by sulforhodamine B assay; assay type: functional; how it was run: as §2
[6] = Growth inhibition of human HCT15 cells at 10 uM after 48 hrs by sulforhodamine B assay; assay type: functional; conditions: HCT-15, 48 h, read-out: GI; how it was run: as §2
OVCAR-4 = assay: as §5; assay type: functional; how it was run: as §2
[7] = as §7; assay type: functional; conditions: PC-3, 48 h, read-out: GI; how it was run: as §2
[8] = as §1; assay type: functional; conditions: read-out: GI; how it was run: as §2
[9] = as §3; assay type: functional; conditions: read-out: GI; how it was run: as §2
[10] = as §4; assay type: functional; conditions: UO-31, 48 h, read-out: GI; how it was run: as §2
[11] = as §6; assay type: functional; conditions: HCT-116, 48 h, read-out: GI; how it was run: as §2
[12] = Antioxidant activity assessed as DPPH radical scavenging activity at 10^-3 M incubated for 30 mins by spectrophotometry; assay type: physicochemical; conditions: 0.5 h, 1000 µM
How it was run: (§9)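 Compound at 10^-3 or 10^-4 M mixed with methanolic DPPH (0.1 mL of 1 mM stock; 3 mL total volume), shaken, kept in the dark 30 min at room temperature. Absorbance read at 517 nm. Scavenging (%) = (A_control − A_sample)/A_control × 100, where the control is DPPH in methanol alone. BHT served as reference antioxidant. Triplicate, mean ± SD of three independent experiments.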

[13] = Antioxidant activity assessed as DPPH radical scavenging activity at 10^-4 M incubated for 30 mins by spectrophotometry; assay type: physicochemical; conditions: 0.5 h, 100 µM; how it was run: as §9
[14] = as §8; assay type: functional; conditions: LOX IMVI, read-out: GI; how it was run: as §2

Row | Compound | inhibition of growth at 10 µM [1] [%] | inhibition of growth at 10 µM (A498) [%] | inhibition of growth at 10 µM (CCRF-CEM) [%] | inhibition of growth at 10 µM [2] [%] | inhibition of growth at 10 µM (HL-60(TB)) [%] | inhibition of growth at 10 µM [3] [%] | inhibition of growth at 10 µM [4] [%] | inhibition of growth at 10 µM [5] [%] | inhibition of growth at 10 µM (IGROV-1) [%] | inhibition of growth at 10 µM (T47D) [%] | inhibition of growth at 10 µM [6] [%] | inhibition of growth at 10 µM (SK-MEL-5) [%] | inhibition of growth at 10 µM (ACHN) [%] | inhibition of growth at 10 µM (NCI-H522) [%] | inhibition of growth at 10 µM (K562) [%] | inhibition of growth at 10 µM [7] [%] | inhibition of growth at 10 µM [9] [%] | inhibition of growth at 10 µM [10] [%] | inhibition of growth at 10 µM [11] [%] | inhibition of growth at 10 µM (SNB-75) [%] | also measured
1 | CC1CCCc2c1nc1ncn3ncnc3c1c2-c1cccn1C (stereo unspecified) | 6.1 | 5.7 | 10.3 | 10.1 | 8.5 | 20.4 | 12.2 | 8.3 | 7.9 | 11.8 | 6.3 | – | – | – | – | – | – | – | – | – | growth inhibition (GI) (Hs-578T): inactive; growth inhibition (GI) (EKVX): inactive; growth inhibition (GI) (UO-31): inactive; growth inhibition (GI) (HCT-116): inactive; growth inhibition (GI) (MDA-MB-468): inactive; growth inhibition (GI) (SK-MEL-5): inactive; growth inhibition (GI) (SNB-75): inactive; growth inhibition (GI) (ACHN): inactive; growth inhibition (GI) (NCI-H522): inactive; growth inhibition (GI) (U-251): inactive; growth inhibition (GI) (K562): inactive; growth inhibition (GI) (PC-3): inactive; growth inhibition (GI) (CAKI-1): inactive; growth inhibition (GI) (LOX IMVI): inactive
2 | CC1CCCc2c1nc1[nH]c(=S)n(-c3ccccc3)c(=N)c1c2-c1cccn1C (stereo unspecified) | – | 8.6 | 15.6 | 23.6 | – | 23.8 | 47.6 | 18.4 | 10.6 | 19.3 | 14.1 | 16.3 | 12.3 | 21.5 | 12.1 | 12.5 | – | – | – | – | growth inhibition (GI) (Hs-578T): inactive; growth inhibition (GI) (EKVX): inactive; growth inhibition (GI) (UO-31): inactive; growth inhibition (GI) (OVCAR-4): inactive; growth inhibition (GI) (HCT-116): inactive; inhibition of growth at 10 µM (MDA-MB-468): 11.4%; growth inhibition (GI) (SNB-75): inactive; growth inhibition (GI) (HL-60(TB)): inactive; growth inhibition (GI) (U-251): inactive; inhibition of growth at 10 µM (CAKI-1): 13.8%; growth inhibition (GI) (LOX IMVI): inactive
3 | CC1CCCc2c1nc1ncn(N)c(=N)c1c2-c1cccn1C (stereo unspecified) | – | 14.6 | 30.1 | 11.3 | 11.6 | 29.2 | 38.6 | 16.9 | 12.4 | 17.5 | 13.4 | 10.5 | – | 10.4 | 18.3 | 20.4 | 16.2 | 7.3 | 11.7 | 10.7 | inhibition of growth at 10 µM [8]: 10.7%; growth inhibition (GI) (OVCAR-4): inactive; growth inhibition (GI) (MDA-MB-468): inactive; growth inhibition (GI) (ACHN): inactive; growth inhibition (GI) (U-251): inactive; growth inhibition (GI) (CAKI-1): inactive; growth inhibition (GI) (LOX IMVI): inactive
4 | CC1CCCc2c1nc(NC(=S)NC(=O)c1ccccc1)c(C#N)c2-c1cccn1C (stereo unspecified) | 27.6 | 22.6 | 27.5 | 32 | 35.9 | 31.4 | 36.7 | 24.7 | 38.8 | 40.6 | 20.1 | 12.8 | 31.4 | 22.4 | 33.5 | 28.4 | 14.2 | 51.4 | 19.5 | 31.9 | inhibition of growth at 10 µM [8]: 38.1%; inhibition (INH) [12]: 23%; inhibition of growth at 10 µM (MDA-MB-468): 32.7%; inhibition of growth at 10 µM (U-251): 15.8%; inhibition (INH) [13]: 11%; inhibition of growth at 10 µM (CAKI-1): 31.9%; inhibition of growth at 10 µM [14]: 29.6%
5 | CC1CCCc2c1nc1[nH]c(=S)nc(N)c1c2-c1cccn1C (stereo unspecified) | 13.8 | 41.3 | 26.7 | 36.4 | 33.2 | 32.6 | 51.9 | 23.5 | 34.4 | 40.1 | 13.4 | 18.4 | 15.2 | 29.7 | 29.6 | 19.8 | 18.9 | 34.7 | 22.6 | 17.5 | growth inhibition (GI) (Hs-578T): inactive; inhibition (INH) [12]: 26%; growth inhibition (GI) (MDA-MB-468): inactive; inhibition of growth at 10 µM (U-251): 21.4%; inhibition (INH) [13]: 14%; growth inhibition (GI) (CAKI-1): inactive; inhibition of growth at 10 µM [14]: 10.7%
6 | CCSc1nc(N)c2c(-c3cccn3C)c3c(nc2n1)C(C)CCC3 (stereo unspecified) | 23.4 | 26.5 | 21.6 | 28.7 | 25.8 | 42.3 | 68.5 | 24.1 | 35.3 | 54.2 | 10.8 | 13.1 | 11.9 | 33.8 | 37.4 | 57.1 | 34.1 | 45.8 | 35.3 | 21.4 | inhibition of growth at 10 µM [8]: 15.2%; inhibition (INH) [12]: 28%; inhibition of growth at 10 µM (MDA-MB-468): 15.4%; inhibition of growth at 10 µM (U-251): 16.7%; inhibition (INH) [13]: 16%; inhibition of growth at 10 µM (CAKI-1): 21.7%; inhibition of growth at 10 µM [14]: 12.9%
